Data on 1 compound can be found in publication PMC4339026 (Biopolymers, 2014).

What all share (assay type): biochemical
Assay [1] addresses T1, meprin β (Homo sapiens, UniProt Q16820).
T1 sequence (Q16820 62-614 limits assumed): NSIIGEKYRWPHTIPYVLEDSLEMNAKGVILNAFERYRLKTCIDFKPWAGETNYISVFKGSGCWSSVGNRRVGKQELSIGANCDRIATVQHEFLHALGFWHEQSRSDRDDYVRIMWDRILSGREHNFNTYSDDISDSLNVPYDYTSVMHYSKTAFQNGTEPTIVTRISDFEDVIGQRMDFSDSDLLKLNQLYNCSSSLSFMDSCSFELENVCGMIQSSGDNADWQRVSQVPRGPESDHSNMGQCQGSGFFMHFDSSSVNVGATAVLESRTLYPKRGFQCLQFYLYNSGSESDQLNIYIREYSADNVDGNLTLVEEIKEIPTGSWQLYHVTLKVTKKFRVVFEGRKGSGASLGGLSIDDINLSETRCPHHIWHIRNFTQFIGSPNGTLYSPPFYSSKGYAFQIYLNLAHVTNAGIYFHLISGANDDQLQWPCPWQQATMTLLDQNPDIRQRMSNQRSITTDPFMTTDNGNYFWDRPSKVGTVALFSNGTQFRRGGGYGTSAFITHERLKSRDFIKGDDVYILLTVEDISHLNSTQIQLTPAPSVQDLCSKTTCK
Briefly: Meprin β LOPAC pilot screen. The note with it: 18 μM.

The next assay deals with T2, MMP-2 (Homo sapiens, UniProt P08253).
T2 sequence (P08253 110-660): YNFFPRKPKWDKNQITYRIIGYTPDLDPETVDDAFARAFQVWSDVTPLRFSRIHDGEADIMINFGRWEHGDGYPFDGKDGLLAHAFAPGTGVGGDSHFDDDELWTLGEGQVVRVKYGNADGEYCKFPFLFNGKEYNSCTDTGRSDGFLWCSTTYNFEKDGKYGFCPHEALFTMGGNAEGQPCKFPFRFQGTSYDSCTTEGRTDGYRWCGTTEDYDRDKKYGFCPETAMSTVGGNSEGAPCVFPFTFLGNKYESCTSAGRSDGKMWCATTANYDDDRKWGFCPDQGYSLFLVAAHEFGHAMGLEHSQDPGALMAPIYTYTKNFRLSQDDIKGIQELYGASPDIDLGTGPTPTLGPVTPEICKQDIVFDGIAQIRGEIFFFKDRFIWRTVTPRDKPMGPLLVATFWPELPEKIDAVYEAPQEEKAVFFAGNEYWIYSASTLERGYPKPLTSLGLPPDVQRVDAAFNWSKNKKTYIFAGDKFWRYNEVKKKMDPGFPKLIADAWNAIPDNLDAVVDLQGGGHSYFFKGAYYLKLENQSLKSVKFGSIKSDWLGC
Briefly: Selectivity testing against zinc metalloproteases: MMP-2. The note with it: read-out: IC50 MMP-2; n = 3 Mean ± SD.

For another assay, the target named is T3, meprin α (Homo sapiens, UniProt Q16819).
T3 sequence (Q16819 66-653 limits assumed): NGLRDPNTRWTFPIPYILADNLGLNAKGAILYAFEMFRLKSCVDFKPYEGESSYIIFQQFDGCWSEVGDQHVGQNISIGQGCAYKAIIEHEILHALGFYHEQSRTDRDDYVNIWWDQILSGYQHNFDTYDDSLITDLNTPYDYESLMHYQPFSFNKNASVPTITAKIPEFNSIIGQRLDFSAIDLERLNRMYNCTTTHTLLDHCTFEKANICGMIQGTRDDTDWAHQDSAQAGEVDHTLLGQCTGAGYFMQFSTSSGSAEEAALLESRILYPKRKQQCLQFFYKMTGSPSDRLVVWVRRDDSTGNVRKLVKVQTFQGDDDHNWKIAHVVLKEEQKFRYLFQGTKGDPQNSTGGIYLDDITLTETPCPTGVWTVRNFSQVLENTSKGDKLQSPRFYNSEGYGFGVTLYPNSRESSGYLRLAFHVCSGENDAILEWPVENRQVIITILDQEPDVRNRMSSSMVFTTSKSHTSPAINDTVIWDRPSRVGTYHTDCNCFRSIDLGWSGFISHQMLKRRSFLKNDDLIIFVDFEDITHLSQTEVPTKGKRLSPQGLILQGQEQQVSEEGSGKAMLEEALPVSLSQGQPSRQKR
Briefly: Meprin α HTS FRET assay, dose response. The note with it: read-out: IC50 Meprin α; selectivity testing; n = 3 Mean ± SD. The procedure, abridged:
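Recombinant human Strep-tagged meprin α was expressed in baculovirus-infected BTI-TN-5B1-4 cells, trypsin-activated, then freed of trypsin. It was used as a 2x solution at 2.6 nM in 50 mM Hepes, 0.01% Brij-35, pH 7.5. Test compound was pre-incubated 30 min at RT, then 2x (MCA)-YVADAPK-(K-ε-DNP) at 20 μM was added for 1 h at RT. Read at ex 324/em 393 nm. 3-fold dilutions in quadruplicate; 4-parameter fit; 0.1% or 1.0% DMSO.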

Another assay deals with MMP-9 (Homo sapiens, UniProt P14780). Briefly: Selectivity testing against zinc metalloproteases: MMP-9. The note with it: read-out: IC50 MMP-9; n = 3 Mean ± SD.
Chain of MMP-9 (P14780 94-707, species assumed): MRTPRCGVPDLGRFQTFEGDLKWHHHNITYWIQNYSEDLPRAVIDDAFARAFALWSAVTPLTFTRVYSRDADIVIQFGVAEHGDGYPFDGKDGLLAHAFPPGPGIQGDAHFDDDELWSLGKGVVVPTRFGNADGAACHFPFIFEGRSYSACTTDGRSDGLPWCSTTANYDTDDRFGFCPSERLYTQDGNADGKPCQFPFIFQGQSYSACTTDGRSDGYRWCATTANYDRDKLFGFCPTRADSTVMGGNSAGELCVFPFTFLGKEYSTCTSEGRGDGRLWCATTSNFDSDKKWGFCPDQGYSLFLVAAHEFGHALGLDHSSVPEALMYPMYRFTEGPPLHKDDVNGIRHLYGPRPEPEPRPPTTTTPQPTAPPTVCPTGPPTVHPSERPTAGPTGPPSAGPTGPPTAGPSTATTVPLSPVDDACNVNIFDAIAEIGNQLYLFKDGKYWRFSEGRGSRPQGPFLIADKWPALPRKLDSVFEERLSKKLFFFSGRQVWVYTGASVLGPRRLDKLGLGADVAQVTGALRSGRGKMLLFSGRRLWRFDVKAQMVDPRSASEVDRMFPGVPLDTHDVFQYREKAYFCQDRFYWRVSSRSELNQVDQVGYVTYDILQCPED
The next assay deals with MMP-13 (Homo sapiens, UniProt P45452). Briefly: Selectivity testing against zinc metalloproteases: MMP-13. The note with it: read-out: IC50 MMP-13; n = 3 Mean ± SD.
In a further assay the target is T4, MMP-1 (Homo sapiens, UniProt P03956).
T4 sequence (P03956 100-469): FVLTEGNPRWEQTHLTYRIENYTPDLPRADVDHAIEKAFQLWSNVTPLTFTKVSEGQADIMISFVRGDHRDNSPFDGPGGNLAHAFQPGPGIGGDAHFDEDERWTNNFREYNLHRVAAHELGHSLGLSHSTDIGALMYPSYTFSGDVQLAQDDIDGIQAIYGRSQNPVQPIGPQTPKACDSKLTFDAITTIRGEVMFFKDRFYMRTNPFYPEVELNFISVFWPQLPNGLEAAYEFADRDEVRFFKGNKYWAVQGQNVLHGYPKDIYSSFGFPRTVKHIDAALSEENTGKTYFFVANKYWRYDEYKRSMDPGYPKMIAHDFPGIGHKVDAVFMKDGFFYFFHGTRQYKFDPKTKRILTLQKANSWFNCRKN
Briefly: Selectivity testing against zinc metalloproteases: MMP-1. The settings on record: read-out: IC50 MMP-1; n = 3 Mean ± SD.

The target of the next assay is T5, ADAM10 (Homo sapiens, UniProt O14672).
T5 sequence (O14672 214-748): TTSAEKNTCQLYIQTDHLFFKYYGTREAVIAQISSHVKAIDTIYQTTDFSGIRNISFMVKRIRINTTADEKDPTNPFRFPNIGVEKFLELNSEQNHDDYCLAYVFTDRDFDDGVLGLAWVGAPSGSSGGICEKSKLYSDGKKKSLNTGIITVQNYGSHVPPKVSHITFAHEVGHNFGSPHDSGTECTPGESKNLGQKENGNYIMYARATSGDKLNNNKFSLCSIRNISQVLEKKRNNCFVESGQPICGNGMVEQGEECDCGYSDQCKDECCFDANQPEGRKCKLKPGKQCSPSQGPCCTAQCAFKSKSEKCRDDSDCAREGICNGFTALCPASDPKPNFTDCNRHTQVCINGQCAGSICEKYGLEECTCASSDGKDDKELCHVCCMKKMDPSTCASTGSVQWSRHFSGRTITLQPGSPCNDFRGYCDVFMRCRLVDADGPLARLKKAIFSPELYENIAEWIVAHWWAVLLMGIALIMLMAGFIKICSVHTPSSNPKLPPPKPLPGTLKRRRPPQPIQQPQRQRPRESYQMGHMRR
Briefly: Selectivity testing against zinc metalloproteases: ADAM10. The settings on record: read-out: IC50 ADAM10; n = 3 Mean ± SD.

Assay [2] has as its target T1, meprin β. Briefly: Meprin β HTS FRET assay, dose response. The settings on record: dose response experiment, data not shown. Put shortly:
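Trypsin-activated meprin β (trypsin removed on immobilized ovomucoid) in 50 mM Hepes, 0.01% Brij-35, pH 7.5, added as 2x (0.15 nM) solution. Pin-transferred inhibitor was preincubated 30 min at RT. 2x (20 μM) (MCA)-EDEDED-(K-ε-DNP) was then added, run 1 h at RT, and read at ex 324/em 393 nm. A 3-fold dilution series was run in quadruplicate, and % inhibition was fitted with a 4-parameter equation. DMSO final was 0.1% or 1.0%.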

The next assay concerns the target ADAM17 (Homo sapiens, UniProt P78536). Briefly: Selectivity testing against zinc metalloproteases: ADAM17. The settings on record: read-out: IC50 ADAM17; n = 3 Mean ± SD.

Bounds are passed on as bounds.

Chain of ADAM17 (P78536 215-824, species assumed): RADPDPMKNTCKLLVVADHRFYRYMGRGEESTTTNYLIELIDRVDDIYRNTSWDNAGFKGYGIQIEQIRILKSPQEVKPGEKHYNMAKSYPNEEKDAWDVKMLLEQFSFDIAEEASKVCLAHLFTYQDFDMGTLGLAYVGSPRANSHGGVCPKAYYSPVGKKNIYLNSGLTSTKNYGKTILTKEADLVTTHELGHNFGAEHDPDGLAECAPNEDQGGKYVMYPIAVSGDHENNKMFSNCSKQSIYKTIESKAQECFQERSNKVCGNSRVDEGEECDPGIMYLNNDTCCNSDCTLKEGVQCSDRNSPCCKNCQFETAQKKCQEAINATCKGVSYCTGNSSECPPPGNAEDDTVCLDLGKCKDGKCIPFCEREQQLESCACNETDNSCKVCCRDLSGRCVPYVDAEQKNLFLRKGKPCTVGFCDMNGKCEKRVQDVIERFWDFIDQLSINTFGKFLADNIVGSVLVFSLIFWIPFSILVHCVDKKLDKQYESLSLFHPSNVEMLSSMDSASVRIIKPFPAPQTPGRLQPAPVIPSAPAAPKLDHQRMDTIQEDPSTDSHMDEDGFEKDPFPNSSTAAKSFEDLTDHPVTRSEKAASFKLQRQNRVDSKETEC

`N.N.[Cl][Pt][Cl]` [Cisplatin, cisplatin]: the “% inhibition meprin β in pilot screen” value at meprin β [1] is listed as “negative inhibition values”. Besides, the “meprin β LOPAC pilot screen outcome” value at meprin β [1] (hit cutoff 25% inhibition) is on record as “selective hits”. The 50% inhibitory concentration (IC50) was 5.1 ± 0.6 µM at MMP-2; over 100 µM on meprin α; 13.9 ± 2.1 µM on MMP-9; over 100 µM on MMP-13; 5.1 ± 0.5 µM at MMP-1; 4.2 ± 0.2 µM on ADAM10. Also, on ADAM17, the half-inhibitory concentration (IC50) was found to be 5.1 ± 0.4 µM. Besides, the “meprin β dose response behaviour” value at meprin β [2] was “dose dependent negative inhibition”.

Usually IC50 stands for the concentration at which inhibition is half-maximal.
